# An excerpt weighted towards active compounds, which were near 2.4% of everything screened.
# SUMO1 PPI mod – alters human SUMO1 binding to SIM partners. SUMO1 binding to a labelled peptide, TR-FRET, 1 h. P63165. inhibition, % at 20 µM. 360,000 tested, 0.33% active; in the data active = inhibition above about 37%
# Target sequence (P63165 whole entry, looked up): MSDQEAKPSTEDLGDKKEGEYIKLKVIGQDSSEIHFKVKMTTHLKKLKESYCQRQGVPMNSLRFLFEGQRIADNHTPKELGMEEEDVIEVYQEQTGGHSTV
# Scp1 inh – Scp-1 (human) phosphatase inhibition | Q9GZU7 | Recombinant Scp1, phosphopeptide, malachite green phosphate absorbance | inhibition, % at 20 µM | 340,000 tested, 0.88% active | AID 493091;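 active = inhibition above about 50% at 20 µM, limit read from the data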
# Target sequence (Q9GZU7 76-261 limits assumed): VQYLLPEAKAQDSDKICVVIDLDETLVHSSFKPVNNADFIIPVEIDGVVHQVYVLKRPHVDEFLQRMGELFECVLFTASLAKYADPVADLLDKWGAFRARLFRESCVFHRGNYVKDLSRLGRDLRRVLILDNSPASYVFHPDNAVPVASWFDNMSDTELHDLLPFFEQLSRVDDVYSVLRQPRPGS
#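 Test system: SCP-1 catalytic domain; Buffer or medium: Acidic Tris acetate buffer with magnesium and detergent; Also added: Phosphorylated 17-residue peptide substrate; Compound: single 20 µM dose, 1% DMSO; Schedule: enzyme reaction 45 min at room temperature, colour 5 min, stabilisation 30 min; Signal: Phosphate-binding colour reagent, absorbance read at 630 nm.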
# NadD inh – NadD (S. aureus) enzyme inhibition | purified NadD enzyme, colorimetric absorbance read-out | inhibition, % at 20 µM | 360,000 tested, 0.78% active | AID 602399; in the data active = inhibition above about 26%
# LMPTP inh – blocks human LMPTP phosphatase; 360,000 tested, 0.22% active; recombinant LMPTP-A, OMFP fluorogenic substrate, fluorescence intensity; P24666; AID 651560; inhibition, % at 20 µM;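 active = compounds that cut the enzyme signal by at least half of the control window in the single-dose screen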
# Target sequence (P24666 whole entry, looked up): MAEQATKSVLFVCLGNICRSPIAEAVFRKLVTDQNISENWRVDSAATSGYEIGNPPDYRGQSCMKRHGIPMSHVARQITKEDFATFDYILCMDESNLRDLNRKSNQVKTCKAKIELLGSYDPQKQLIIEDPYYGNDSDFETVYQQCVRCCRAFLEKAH
#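 Buffer or medium: Bis-Tris pH 6.0, DTT, detergent; Assay system: LMPTP-A enzyme; Quantity: 0.625 nM enzyme; Detection: endpoint fluorescence intensity; Times: 50 min dark incubation at room temperature; Controls: substrate-only low control, DMSO enzyme-plus-substrate high control; Doses: single 20 µM dose; Read-out: percent inhibition versus substrate-only and uninhibited controls; Reagent: 400 µM OMFP.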
# DNMT1 inh – blocks human DNA methyltransferase DNMT1; DNMT1 molecular beacon, Hinp1I cleavage, fluorescence; inhibition (reported as % activation of signal), % at 10 µM; 360,000 tested, 0.83% active; AID 588458; in the data active = inhibition above about 50%
# STEP inh – inhibitors of human striatal-enriched phosphatase STEP | AID 588621 | recombinant STEP, OMFP fluorogenic substrate, fluorescence | inhibition, % at 20 µM | 360,000 tested, 0.25% active | P54829;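 active = inhibition at 20 µM, scaled per plate between control wells, above about 37%, limit read from the data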
#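 material = STEP tyrosine phosphatase | reagent = fluorogenic phosphatase substrate OMFP at 25 µM final | doses = single compound dose of 20 µM, 1% DMSO final | schedule = 20 min reaction, room temperature, in the dark | measured by = fluorescence, 480/540 nm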
# NadD inh conf – confirmation of Staphylococcus aureus NadD inhibitors; inhibition, % at 20 µM; 2,000 tested, 13% active; shares compounds with NadD inh; purified S. aureus NadD, colorimetric enzyme assay; in the data active = inhibition mostly above about 42%, no sharp cut-off; inactive = mostly below about 42%
# A number is an active result; - = inactive; . = no result shown.
SMILES,SUMO1 PPI mod,Scp1 inh,NadD inh,LMPTP inh,DNMT1 inh,STEP inh,NadD inh conf
O=C(CSc1ccc(Br)c2cccc(Cl)c12)Nc1ccc(S(=O)(=O)Nc2nccs2)cc1,-,-,71,-,-,-,31
CC1(C)CC(=O)C2=C(C1)c1c(ccc3ccccc13)NC2c1ccc(Br)o1 (stereo unspecified),-,-,37,-,-,-,-
COc1ccc(OCCCC(=O)Nc2cccc([N+](=O)[O-])c2C)cc1,-,-,-,-,-,-,.
CCCCCCc1cc2cc(S(=O)(=O)c3ccc(C)cc3)c(=O)oc2cc1O,-,-,-,-,-,-,.
COc1ccc(-c2ccc3c(c2)O[C@H](CN(C)C(=O)Nc2ccccc2F)[C@@H](C)CN([C@H](C)CO)S3(=O)=O)cc1,-,.,-,-,-,-,.
C(=C\c1ccccc1)/C=N/Nc1nc(N2CCCCC2)nc(N2CCCCC2)n1,-,-,35,-,-,-,-
O=C1C(Cc2ccccc2)Nc2ncnc(N3CCN(c4ccccc4)CC3)c2N1Cc1ccc(Cl)cc1 (stereo unspecified),-,-,41.3,-,-,-,-
CC1=NN(C(=O)c2ccccc2F)C(O)(c2ccc(Cl)cc2)C1 (stereo unspecified),-,-,-,-,-,-,.
Fc1cc(NC(=S)NCc2ccc(CNC(=S)Nc3ccc(Cl)c(F)c3)cc2)ccc1Cl,-,-,36,-,-,-,-
c1ccc(C(=C2CCCO2)c2ccccc2)cc1,-,-,-,-,-,-,.
O=C(O)c1cccc(NC(=S)NC(=O)c2ccc(-c3ccc(Cl)cc3)o2)c1,-,-,38,-,-,-,-
CCC1c2ccccc2C(=O)C1C(N)=O (stereo unspecified),-,-,-,-,-,-,.
COc1ccc(Cl)cc1C(=O)NNC(=S)NC(=O)c1cc(-c2ccccc2)nc2ccccc12,-,-,61,-,-,-,-
O=c1/c(=C/c2ccco2)sc2nc(-c3ccccc3Br)nn12,-,-,-,-,-,-,.
COc1ccc(CCN2C(=O)N[C@@H](C(C)C)C2=O)cc1,-,-,-,-,-,-,.
Cc1cc(C)c2nc(NNC(=O)c3ccc(S(=O)(=O)N4CCc5ccccc5C4)cc3)sc2c1,-,-,60,-,-,-,61
COc1cc2c(cc1[N+](=O)[O-])-c1ccc([N+](=O)[O-])cc1C2=NNC(N)=S,-,.,48,-,-,-,-
CC(C)COC(=O)C(C#N)c1nc2ccccc2nc1N1CCN(Cc2ccc3c(c2)OCO3)CC1 (stereo unspecified),-,-,30.9,-,-,-,-
Cc1ccc(S(=O)(=O)N2CCOCC2)cc1C(=O)N(Cc1nnc(-c2ccccc2Cl)o1)C1CC1,-,-,-,-,-,-,.
O=c1oc2ccc3ccccc3c2cc1-c1nnc(-c2cccs2)o1,-,-,50,-,-,-,-
CN(CC(=O)Nc1ccccc1Cl)C(=O)COC(=O)c1nc(Cl)c(Cl)c(Cl)c1Cl,-,-,-,-,-,-,.
O=C1NC[C@H](Cc2ccccc2)N(C[C@@H]2CCCN2C[C@H](Cc2ccccc2)N2C[C@H](Cc3ccc(O)cc3)N(CCc3ccccc3)C(=O)C2=O)C1=O,-,.,44,-,.,.,49
COC(=O)/C=C1\SC(=NC(=O)c2ccc(OC)cc2)NC1=O,-,-,-,-,-,-,.
O=C(NCc1ccccc1)c1c[nH]c2ccccc2c1=O,-,-,-,-,-,-,.
COc1ccc(C2Nc3ccccc3NC3=C2C(=O)CC(C)(C)C3)cc1OC (stereo unspecified),-,-,-,-,-,-,.
SMILES,SUMO1 PPI mod,Scp1 inh,NadD inh,LMPTP inh,DNMT1 inh,STEP inh,NadD inh conf
O=C(Nc1cccc2nsnc12)c1ccc(-c2cccc(Cl)c2)o1,-,-,45,-,-,-,-
Cc1ccc(S(=O)(=O)N2CCCC(c3nc4c(nnn4Cc4ccc5c(c4)OCCO5)c(=O)[nH]3)C2)cc1 (stereo unspecified),-,-,37,-,-,-,-
COc1cc(/C=c2\sc3n(c2=O)C(c2ccccc2)C(c2ccccc2)=NN=3)ccc1O (stereo unspecified),-,-,29,-,-,-,51
CC1(C)Cc2c(C#N)c(N3CCN(C(=O)c4ccccc4Cl)CC3)nc(-c3ccco3)c2CS1,-,-,34,-,-,-,-
CC1Nc2ncnc(N3CCc4ccccc4C3)c2N(Cc2ccc(Cl)cc2)C1=O (stereo unspecified),-,-,43.1,-,-,-,-
Nn1c(SCc2cc([N+](=O)[O-])cc3c2OCOC3)nnc1-c1cccnc1,-,-,-,-,-,-,.
FC(F)(F)c1ccccc1Cc1c(-c2cccc(Cl)c2)nc2ccc(Br)cn12,-,.,-,-,-,-,.
O=C(Nc1nc2ccc(F)cc2s1)C1CCN(S(=O)(=O)c2cc([N+](=O)[O-])ccc2Cl)CC1,-,55,35,-,-,-,-
N#CCSc1nc2ccc(N3CCCCC3)cc2c(=O)n1Cc1ccccc1,-,-,41,-,-,-,-
NC(=S)N/N=C/c1ccc(-c2cc(Cl)ccc2Cl)o1,-,-,43,-,-,-,-
O=C(c1ccc(OCCN2CCCCC2)cc1)c1c(-c2ccc(O)cc2)sc2cc(O)ccc12,-,-,33,-,-,-,-
COc1ccc(CCN2C(=NC(=O)CCC(=O)O)SC3CS(=O)(=O)CC32)cc1 (stereo unspecified),-,-,-,-,-,-,.
N=c1c(S(=O)(=O)c2ccc(Br)cc2)cc2c(=O)n3ccccc3nc2n1Cc1ccccc1,-,-,32,-,-,-,-
CC(=O)Nc1ccc(C(=O)OCC(=O)N2CCN(C(=O)c3ccco3)CC2)cc1,-,-,-,-,-,-,.
CC(C)OC(=O)NS(=O)(=O)c1cccc([N+](=O)[O-])c1,-,-,-,-,-,-,.
COc1ccc2oc(=O)c(-c3csc(Nc4cccc(O)c4)n3)cc2c1,-,-,35,-,-,-,59
Cc1cc2oc(=O)cc(CN3CCc4ccccc43)c2cc1Cl,-,-,32,-,-,-,-
O=C(Nc1ccc(F)cc1)Nc1ccc([N+](=O)[O-])cn1,-,-,-,-,-,-,.

# Screening results: PubChem BioAssay, Sanford-Burnham Center for Chemical Genomics
